From ChEMBL document CHEMBL3616379, “From carbohydrates to drug-like fragments: Rational development of novel α-amylase inhibitors” (Bioorg Med Chem, 2015)
The source made the active and inactive calls. The rule behind the calls is not given here.

Key:
Alpha-amylase 1A [1] = target: T1, Alpha-amylase 1A (Homo sapiens, UniProt P0DUB6); experiment: Inhibition of human salivary alpha-amylase using GalG2CNP as substrate assessed as CNP liberation by spectrophotometric analysis
T1 sequence (P0DUB6 whole entry): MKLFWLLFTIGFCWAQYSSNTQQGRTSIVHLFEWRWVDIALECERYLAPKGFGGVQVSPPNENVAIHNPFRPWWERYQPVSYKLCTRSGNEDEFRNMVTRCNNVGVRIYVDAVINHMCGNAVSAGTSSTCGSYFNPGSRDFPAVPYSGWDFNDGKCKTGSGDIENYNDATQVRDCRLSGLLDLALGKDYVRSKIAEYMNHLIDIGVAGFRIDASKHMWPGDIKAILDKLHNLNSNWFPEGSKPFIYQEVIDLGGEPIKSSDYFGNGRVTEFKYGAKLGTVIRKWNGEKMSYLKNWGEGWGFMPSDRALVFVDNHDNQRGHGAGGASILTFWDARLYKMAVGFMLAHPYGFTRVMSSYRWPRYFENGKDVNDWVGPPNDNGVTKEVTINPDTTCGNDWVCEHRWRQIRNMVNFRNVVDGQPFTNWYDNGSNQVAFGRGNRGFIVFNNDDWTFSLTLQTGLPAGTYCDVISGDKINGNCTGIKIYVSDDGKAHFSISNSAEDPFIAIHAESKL
Outline: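 Chromogenic kinetic assay with 2 nM HSA and 0.75-4 mM GalG2CNP in 50 mM MES pH 6.0 with 5 mM Ca(OAc)2, 51.5 mM NaCl, 152 mM NaN3, 37°C. Substrate and inhibitor (DMSO dilutions) were premixed and the reaction started by adding enzyme. CNP release was followed continuously at 400 nm. IC50 was taken from a four-parameter logistic fit of fractional activity versus inhibitor level, three repeats.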

Alpha-amylase 1A [2] = target: T1, Alpha-amylase 1A; experiment: Non-competitive inhibition of human salivary alpha-amylase using GalG2CNP as substrate assessed as CNP liberation by Lineweaver-Burk plot analysis
Outline: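 Same HSA/GalG2CNP system: 2 nM enzyme, 0.75-4 mM substrate, 50 mM MES pH 6.0 with Ca(OAc)2, NaCl, NaN3, 37°C, CNP followed continuously at 400 nm, inhibitor added from DMSO. Inhibition type was assigned from Lineweaver-Burk plots.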

Alpha-amylase 1A [3] = target: T1, Alpha-amylase 1A; experiment: Inhibition of human salivary alpha-amylase using GalG2CNP as substrate by UV-Vis spectrophotometric analysis; details: read-out: IC50
[4] = target: T2, Alpha-amylase 1A (Homo sapiens) (UniProt P0DUB6); experiment: Potency index, ratio of BAS 04880564 IC50 to compound IC50 for human salivary alpha-amylase
T2 sequence (whole entry): T1 sequence (P0DUB6 whole entry)

[5] = target: T2, Alpha-amylase 1A (Homo sapiens); experiment: Mixed type inhibition of human salivary alpha-amylase using GalG2CNP as substrate by Lineweaver-Burk plot analysis
Outline: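 Inhibition mode assigned from Lineweaver-Burk plots. Human salivary α-amylase (2 nM) started reactions containing GalG2CNP (0.75–4 mM) and inhibitor in DMSO, in 50 mM MES pH 6.0 with 5 mM Ca(OAc)2, 51.5 mM NaCl, 152 mM NaN3 at 37°C. Rates from continuous 400 nm absorbance of released CNP.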

Escherichia coli = experiment: Inhibition of Escherichia coli MurC ligase assessed as residual activity at 100 uM after 15 mins by Malachite green assay
[6] = target: T2, Alpha-amylase 1A (Homo sapiens); experiment: Inhibition of human salivary alpha-amylase using GalG2CNP as substrate at 200 uM by UV-Vis spectrophotometric analysis
Outline: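 Single-concentration test at 200 μM inhibitor against human salivary α-amylase (2 nM) with GalG2CNP substrate, 50 mM MES pH 6.0 containing 5 mM Ca(OAc)2, 51.5 mM NaCl, 152 mM NaN3, 37°C. Chloronitrophenol liberation monitored continuously at 400 nm by UV-Vis spectrophotometry.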

[7] = target: Heat shock protein HSP 90-beta (Homo sapiens, UniProt P08238); experiment: Inhibition of HSP90 (unknown origin)
Chain of Heat shock protein HSP 90-beta (P08238 whole entry): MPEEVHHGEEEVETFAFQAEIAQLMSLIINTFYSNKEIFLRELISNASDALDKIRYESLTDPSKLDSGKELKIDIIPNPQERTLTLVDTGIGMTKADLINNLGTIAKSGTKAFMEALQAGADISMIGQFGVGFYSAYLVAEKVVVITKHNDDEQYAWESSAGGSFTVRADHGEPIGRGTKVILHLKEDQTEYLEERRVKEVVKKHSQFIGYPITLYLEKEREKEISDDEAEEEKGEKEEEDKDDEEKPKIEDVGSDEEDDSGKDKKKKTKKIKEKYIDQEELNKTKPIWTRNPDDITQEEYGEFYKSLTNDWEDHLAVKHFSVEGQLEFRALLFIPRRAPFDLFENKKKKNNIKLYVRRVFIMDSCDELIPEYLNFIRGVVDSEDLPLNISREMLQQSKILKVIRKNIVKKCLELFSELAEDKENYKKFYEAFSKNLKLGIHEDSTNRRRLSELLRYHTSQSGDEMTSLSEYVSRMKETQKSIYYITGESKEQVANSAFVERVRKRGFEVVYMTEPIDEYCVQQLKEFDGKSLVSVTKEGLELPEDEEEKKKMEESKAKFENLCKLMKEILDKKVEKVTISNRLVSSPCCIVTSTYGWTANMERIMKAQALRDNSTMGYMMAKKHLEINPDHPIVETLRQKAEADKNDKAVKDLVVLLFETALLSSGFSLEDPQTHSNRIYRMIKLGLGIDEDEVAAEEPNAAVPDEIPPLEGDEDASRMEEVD

Alpha-amylase 1A [8] = target: T1, Alpha-amylase 1A; experiment: Inhibition of human salivary alpha-amylase using GalG2CNP as substrate
Alpha-amylase 1A [9] = target: T1, Alpha-amylase 1A; experiment: Inhibition of human salivary alpha-amylase using rice starch as substrate after 12 mins by microplate reader analysis
[10] = target: T3, Pancreatic alpha-amylase (Homo sapiens) (UniProt P04746); experiment: Inhibition of human pancreatic alpha-amylase using CNPG3 as substrate by spectrophotometric analysis in presence of 40 mM G3F as donor compound and 25 mM 5FIdoF as acceptor compound relative to control
T3 sequence (whole entry): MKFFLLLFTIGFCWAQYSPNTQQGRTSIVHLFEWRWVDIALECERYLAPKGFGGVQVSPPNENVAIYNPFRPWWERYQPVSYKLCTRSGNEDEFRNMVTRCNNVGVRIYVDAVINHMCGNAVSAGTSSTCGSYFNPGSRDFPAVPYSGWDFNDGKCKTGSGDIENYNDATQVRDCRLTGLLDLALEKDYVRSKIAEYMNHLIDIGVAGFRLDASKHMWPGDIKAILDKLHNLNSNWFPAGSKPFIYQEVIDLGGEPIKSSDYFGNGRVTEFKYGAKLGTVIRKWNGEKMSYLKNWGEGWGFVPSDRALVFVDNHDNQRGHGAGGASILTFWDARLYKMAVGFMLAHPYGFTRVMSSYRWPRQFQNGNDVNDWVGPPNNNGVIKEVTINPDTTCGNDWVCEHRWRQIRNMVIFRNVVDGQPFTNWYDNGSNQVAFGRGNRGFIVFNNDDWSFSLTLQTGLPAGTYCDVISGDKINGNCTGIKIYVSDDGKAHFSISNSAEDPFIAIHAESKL

Pancreatic alpha-amylase [11] = target: T4, Pancreatic alpha-amylase (Sus scrofa, UniProt P00690); experiment: Inhibition of porcine pancreatic alpha-amylase using soluble starch as substrate after 30 mins by Bernfeld method
T4 sequence (P00690 whole entry): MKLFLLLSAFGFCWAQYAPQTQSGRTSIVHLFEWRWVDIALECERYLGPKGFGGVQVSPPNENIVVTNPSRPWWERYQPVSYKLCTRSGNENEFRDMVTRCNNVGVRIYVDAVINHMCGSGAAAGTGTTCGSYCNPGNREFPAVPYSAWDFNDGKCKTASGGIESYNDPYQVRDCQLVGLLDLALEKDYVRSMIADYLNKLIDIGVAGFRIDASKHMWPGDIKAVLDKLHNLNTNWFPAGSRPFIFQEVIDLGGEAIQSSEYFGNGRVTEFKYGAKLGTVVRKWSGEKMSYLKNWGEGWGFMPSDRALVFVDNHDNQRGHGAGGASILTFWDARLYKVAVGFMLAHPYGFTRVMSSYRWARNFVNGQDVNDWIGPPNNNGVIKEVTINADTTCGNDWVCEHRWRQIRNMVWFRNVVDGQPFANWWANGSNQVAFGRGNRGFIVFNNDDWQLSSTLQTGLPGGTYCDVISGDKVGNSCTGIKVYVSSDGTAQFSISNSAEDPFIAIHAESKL

[12] = target: T3, Pancreatic alpha-amylase (Homo sapiens); experiment: Inhibition of human pancreatic alpha-amylase using CNPG3 as substrate at 50 mM by spectrophotometric analysis in presence of 20 mM MeG2F as donor compound and 50 mM 5FIdoF as acceptor compound relative to control
Pancreatic alpha-amylase [13] = target: T4, Pancreatic alpha-amylase; experiment: Inhibition of porcine pancreatic alpha-amylase using DP17 amylose as substrate preincubated for 5 mins followed by substrate addition by copper-bicinchoninate method
[14] = target: Alpha-amylase type A isozyme (Hordeum vulgare, UniProt P00693); experiment: Inhibition of recombinant barley alpha-amylase isozyme-1 using DP17 amylose as substrate preincubated for 5 mins followed by substrate addition by copper-bicinchoninate method
Chain of Alpha-amylase type A isozyme (P00693 whole entry): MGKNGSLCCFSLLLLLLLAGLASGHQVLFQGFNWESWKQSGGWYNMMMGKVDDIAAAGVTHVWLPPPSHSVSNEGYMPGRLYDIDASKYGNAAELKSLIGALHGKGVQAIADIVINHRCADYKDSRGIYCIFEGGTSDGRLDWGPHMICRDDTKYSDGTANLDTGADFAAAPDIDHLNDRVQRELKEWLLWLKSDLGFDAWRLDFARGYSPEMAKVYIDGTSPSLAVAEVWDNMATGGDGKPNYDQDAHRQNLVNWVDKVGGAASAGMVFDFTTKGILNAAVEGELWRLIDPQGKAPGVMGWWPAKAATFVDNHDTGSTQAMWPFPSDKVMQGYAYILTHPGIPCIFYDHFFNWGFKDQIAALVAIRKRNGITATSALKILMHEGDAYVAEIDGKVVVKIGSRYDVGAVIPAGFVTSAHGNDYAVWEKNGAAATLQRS

Pancreatic alpha-amylase [15] = target: T5, Pancreatic alpha-amylase (Homo sapiens, UniProt P04746); experiment: Inhibition of human pancreatic alpha-amylase expressed in Pichia pastoris using amylase as substrate preincubated with substrate for 10 mins followed by protein addition measured every 5 mins
T5 sequence (P04746 whole entry): T3 sequence (whole entry)

`O=C(OC[C@H]1O[C@@H](OC(=O)c2cc(O)c(O)c(O)c2)[C@H](OC(=O)c2cc(O)c(O)c(O)c2)[C@@H](OC(=O)c2cc(O)c(O)c(O)c2)[C@@H]1OC(=O)c1cc(O)c(O)c(O)c1)c1cc(O)c(O)c(O)c1` [PENTAGALLOYL GLUCOSE] was tested, and the IC50 (Alpha-amylase 1A [1]) was 2.35 µM and the Ki (Alpha-amylase 1A [2]) was 2.6 µM.
In the case of `CC(=O)c1cccc(Nc2nc(-c3ccc(O)cc3O)cs2)c1`, the IC50 (Alpha-amylase 1A [3]) is reported as 100 µM, the Ratio IC50 [4] is reported as 1.38 and the inhibition [5] is reported as “Active”. It also gave an Activity (Escherichia coli) of 83%.
With `CCc1cc(C(=O)Cn2cnc3ccccc32)c(O)cc1O` the inhibition [6] was “inactive” and the IC50 [7] was greater than 50 µM.
`CC1OC(OC2C(CO)OC(O)C(O)C2O)C(O)C(O)C1NC1C=C(CO)C(OC2OC(CO)C(OC3OC(C)C(NC4C=C(CO)C(O)C(O)C4O)C(O)C3O)C(O)C2O)C(O)C1O` (stereo unspecified) gave a Ki (Alpha-amylase 1A [8]) of 0.7 µM.
`O=C(O[C@@H]1Cc2c(O)cc(O)cc2O[C@@H]1c1cc(O)c(O)c(O)c1)c1cc(O)c(O)c(O)c1` [EPIGALOCATECHIN GALLATE] showed an IC50 (Alpha-amylase 1A [9]) of 1400 µM.
`OCC1OC(OC2C(O)C(O)C(F)OC2(F)CO)C(O)C(O)C1O` (stereo unspecified) was tested, and the inhibition [10] was 90%.
For `O=C(/C=C/c1ccccc1)c1ccccc1` [CHALCONE], the Ki (Pancreatic alpha-amylase [11]) was 48 µM.
With `OCC1OC(OC2C(CO)OC(OC3C(O)C(O)C(F)OC3(F)CO)C(O)C2O)C(O)C(O)C1O` (stereo unspecified) the inhibition [12] was 95%.
With `O=S(=O)(O)O[C@@H](CO)[C@@H](O)CN1C[C@@H](O)[C@H](O)[C@H]1CO` the Ki (Pancreatic alpha-amylase [13]) was less than 10000 µM and the Ki [14] was less than 10000 µM.
`C[C@H]1O[C@H](O[C@H]2[C@H](O)[C@@H](O)[C@@H](O)O[C@@H]2CO)[C@H](O)[C@@H](O)[C@@H]1NC1=C[C@H](CO)[C@@H](O[C@H]2O[C@H](CO)[C@@H](O[C@H]3O[C@H](CO)[C@@H](O)[C@H](O)[C@H]3O)[C@H](O)[C@H]2O)[C@H](O)[C@H]1O` gave an IC50 (Pancreatic alpha-amylase [15]) of 2.59 µM.
